Data on two compounds can be found in ChEMBL document CHEMBL4680220, “Synthesis and biological evaluation of acridine-based histone deacetylase inhibitors as multitarget agents against Alzheimer's disease” (Eur J Med Chem, 2020).

Data set [1] has as its system Hippocampal neurone. Nature of the data set: Induction of neurite outgrowth in Sprague-Dawley rat primary hippocampal neurons assessed as increase in number of axonal and dendritic neurite incubated for 3 days by DAPI staining based immunofluorescence microscopic analysis. Format: functional. The conditions noted are these: time 3.0 day. Put shortly: (§1)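 Primary hippocampal neurons from embryonic Sprague-Dawley rats, plated on poly-D-lysine and kept in B27-neurobasal medium. Treated with DMSO or compound from DIV3 for three days, fixed at DIV6 in 4% paraformaldehyde. Axons stained with anti-tau, dendrites with anti-MAP2, nuclei with DAPI; fluorescence microscopy. At least 20 neurons traced for number and length of primary, secondary and tertiary neurites.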

A further data set concerns MDR1. As to the kind of experiment: Efflux ratio of apparent permeability across basolateral to apical side over apical to basolateral side in MDCK-MDR1 cells at 5 uM measured after 2 hrs by LC-MS/MS analysis. In kind it is ADME, cell-based, Canis lupus familiaris. To be noted: dog. Put shortly: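 MDR1-MDCK monolayers grown to confluence on collagen-coated microporous membranes. Test article dosed at 5 µM apical (A-to-B) or basolateral (B-to-A) in HBSS with 10 mM HEPES, 15 mM glucose, pH 7.4; receiver buffer has 1% BSA. 37 °C, 5% CO2; donor and receiver sampled at 120 min, quantified by LC-MS/MS (ESI). Duplicate determinations; lucifer yellow flux checks monolayer integrity. Efflux ratio = Papp(B-A)/Papp(A-B).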

In data set [2] the target is T1, Protein deacetylase HDAC6 (Homo sapiens, UniProt Q9UBN7).
T1 sequence (Q9UBN7 whole entry): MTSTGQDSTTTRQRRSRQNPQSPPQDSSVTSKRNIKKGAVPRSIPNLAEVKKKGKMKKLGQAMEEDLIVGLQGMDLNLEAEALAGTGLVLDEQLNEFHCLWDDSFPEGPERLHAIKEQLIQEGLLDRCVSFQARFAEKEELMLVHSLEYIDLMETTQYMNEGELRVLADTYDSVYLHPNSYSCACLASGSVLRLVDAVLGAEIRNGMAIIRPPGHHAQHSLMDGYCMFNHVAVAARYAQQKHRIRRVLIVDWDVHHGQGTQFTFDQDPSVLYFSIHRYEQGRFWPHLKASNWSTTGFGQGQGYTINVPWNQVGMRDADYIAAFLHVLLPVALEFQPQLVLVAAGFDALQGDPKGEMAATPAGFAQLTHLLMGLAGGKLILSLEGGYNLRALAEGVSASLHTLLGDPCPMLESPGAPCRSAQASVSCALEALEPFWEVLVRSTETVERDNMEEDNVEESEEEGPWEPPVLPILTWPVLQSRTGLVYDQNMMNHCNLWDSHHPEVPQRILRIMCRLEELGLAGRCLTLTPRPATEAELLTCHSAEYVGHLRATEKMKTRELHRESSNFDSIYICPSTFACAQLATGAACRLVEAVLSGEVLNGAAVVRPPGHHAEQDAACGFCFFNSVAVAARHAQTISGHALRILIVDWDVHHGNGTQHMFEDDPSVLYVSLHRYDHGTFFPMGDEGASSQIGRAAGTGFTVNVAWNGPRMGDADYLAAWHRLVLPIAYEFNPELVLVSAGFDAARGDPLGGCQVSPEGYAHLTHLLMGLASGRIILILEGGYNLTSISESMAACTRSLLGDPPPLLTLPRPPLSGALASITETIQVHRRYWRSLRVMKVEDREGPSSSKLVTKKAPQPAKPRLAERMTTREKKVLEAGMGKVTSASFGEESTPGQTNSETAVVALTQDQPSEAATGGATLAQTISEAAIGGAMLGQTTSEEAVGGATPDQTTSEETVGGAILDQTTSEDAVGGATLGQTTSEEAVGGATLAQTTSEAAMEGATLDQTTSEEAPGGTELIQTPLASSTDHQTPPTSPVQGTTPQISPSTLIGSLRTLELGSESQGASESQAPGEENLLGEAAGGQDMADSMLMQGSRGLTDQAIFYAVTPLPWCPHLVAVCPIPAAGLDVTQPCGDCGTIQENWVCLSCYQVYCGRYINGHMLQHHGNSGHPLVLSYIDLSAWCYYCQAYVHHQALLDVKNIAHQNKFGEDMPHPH
As to the kind of experiment: Inhibition of HDAC6 in […] cells assessed as increase in alpha-tubulin acetylation measured after 24 hrs by Western blot analysis. Format: cell-based, Mus musculus.

Data set [3] has as its target T2, Class 1 histone deacetylase (Homo sapiens, UniProt Q13547+O15379+Q92769+Q9BY41). As to the kind of experiment: Inhibition of Class 1 HDAC in […] cells assessed as increase in acetylated Histone H3 level measured after 24 hrs by Western blot analysis. In kind it is cell-based. To be noted: for inhibition: Mus musculus. (Immunoblotting shows a protein as a band on a membrane.)

Data set [4] has as its target T2, Class 1 histone deacetylase. Nature of the data set: Inhibition of class 1 HDAC in human HeLa cell nuclear extract using Boc-Lys(Ac)-AMC as substrate preincubated for 5 mins followed by substrate addition and measured after 30 mins by fluorescence assay. Format: cell-based.
The target of data set [5] is Amyloid-beta precursor protein (Homo sapiens, UniProt P05067). As to the kind of experiment: Inhibition of amyloid beta (1 to 42) (unknown origin) self aggregation after 24 hrs by thioflavin-T fluorescence method. Put shortly:
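ThT aggregation assay. Compound at varying concentrations combined with 10 µM Aβ1-42 (1 mM DMSO stock), 10 µM ThT, 1 mM EDTA in 50 mM phosphate buffer (150 mM NaCl, pH 7.4). Incubated 24 h at 37 °C with shaking at 700 rpm; fluorescence ex 440/em 486 nm. 0.1% DMSO wells = 100% aggregation; compound wells without Aβ = background. IC50 from triplicates.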

In the next data set the target is Histone deacetylase 2 (Homo sapiens, UniProt Q92769). Nature of the data set: biochemical. In kind it is cell-based, Sf9.
Chain of Histone deacetylase 2 (Q92769 whole entry): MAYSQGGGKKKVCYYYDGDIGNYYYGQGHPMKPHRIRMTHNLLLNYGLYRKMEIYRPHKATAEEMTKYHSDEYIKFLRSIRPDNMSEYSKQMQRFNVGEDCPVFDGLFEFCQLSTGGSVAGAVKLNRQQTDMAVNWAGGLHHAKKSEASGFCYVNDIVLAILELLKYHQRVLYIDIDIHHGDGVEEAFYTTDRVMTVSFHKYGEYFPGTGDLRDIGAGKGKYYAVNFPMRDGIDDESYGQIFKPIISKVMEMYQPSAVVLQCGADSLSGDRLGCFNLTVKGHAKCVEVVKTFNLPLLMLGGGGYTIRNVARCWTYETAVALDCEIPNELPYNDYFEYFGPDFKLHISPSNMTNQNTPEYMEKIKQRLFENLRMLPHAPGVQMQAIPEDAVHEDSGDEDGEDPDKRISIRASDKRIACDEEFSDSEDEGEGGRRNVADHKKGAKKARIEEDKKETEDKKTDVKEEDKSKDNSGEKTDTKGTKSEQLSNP
The test system of data set [6] is Hippocampal neurone. As to the kind of experiment: Induction of neurite outgrowth in Sprague-Dawley rat primary hippocampal neurons assessed as increase in length of axonal neurite incubated for 3 days by DAPI staining based immunofluorescence microscopic analysis. Format: functional. The conditions noted are these: time 3.0 day. Put shortly: as §1
The target in a further data set is Histone deacetylase 5 (Homo sapiens, UniProt Q9UQL6). As to the kind of experiment: Inhibition of recombinant human C-terminal His-tagged HDAC5 (656 to 1122 residues) expressed in baculovirus infected Sf9 insect cells using fluorogenic HDAC 2A substrate preincubated for 5 mins followed by substrate addition and measured after 30 mins by fluorescence assay.
Chain of Histone deacetylase 5 (Q9UQL6 whole entry, the tested form may be a part): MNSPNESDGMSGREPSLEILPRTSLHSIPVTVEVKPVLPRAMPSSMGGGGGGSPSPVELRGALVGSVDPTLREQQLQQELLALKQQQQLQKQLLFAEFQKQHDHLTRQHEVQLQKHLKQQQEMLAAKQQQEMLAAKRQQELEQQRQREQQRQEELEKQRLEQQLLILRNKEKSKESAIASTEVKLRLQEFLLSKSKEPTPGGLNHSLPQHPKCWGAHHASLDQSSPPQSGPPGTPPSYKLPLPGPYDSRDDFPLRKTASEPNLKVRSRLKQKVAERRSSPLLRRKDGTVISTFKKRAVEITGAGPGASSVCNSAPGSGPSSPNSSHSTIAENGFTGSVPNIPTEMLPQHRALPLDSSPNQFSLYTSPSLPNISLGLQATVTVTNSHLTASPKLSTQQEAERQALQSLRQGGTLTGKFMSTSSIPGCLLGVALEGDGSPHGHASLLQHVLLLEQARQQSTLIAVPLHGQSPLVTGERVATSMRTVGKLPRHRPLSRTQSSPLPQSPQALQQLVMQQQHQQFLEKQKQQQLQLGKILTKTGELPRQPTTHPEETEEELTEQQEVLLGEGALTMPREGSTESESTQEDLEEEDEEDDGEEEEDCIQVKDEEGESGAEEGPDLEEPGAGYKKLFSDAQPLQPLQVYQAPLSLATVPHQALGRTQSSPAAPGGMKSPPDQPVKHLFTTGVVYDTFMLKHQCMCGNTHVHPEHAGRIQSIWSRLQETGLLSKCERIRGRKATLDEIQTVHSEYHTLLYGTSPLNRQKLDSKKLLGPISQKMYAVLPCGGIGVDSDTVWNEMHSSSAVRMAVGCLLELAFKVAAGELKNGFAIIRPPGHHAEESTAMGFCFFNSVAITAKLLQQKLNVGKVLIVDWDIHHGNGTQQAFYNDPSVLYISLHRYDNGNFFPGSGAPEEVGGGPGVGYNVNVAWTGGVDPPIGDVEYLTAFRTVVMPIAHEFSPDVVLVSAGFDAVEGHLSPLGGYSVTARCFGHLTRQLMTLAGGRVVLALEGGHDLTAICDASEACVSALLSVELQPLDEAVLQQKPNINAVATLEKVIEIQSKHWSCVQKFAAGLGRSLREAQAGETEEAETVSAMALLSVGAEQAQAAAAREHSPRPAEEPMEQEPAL
Data set [7] in a line: Half life in human liver microsomes at 1 uM preincubated for 3 mins followed by NADPH addition and measured up to 60 mins by LC-MS/MS analysis. The conditions noted are these: time <=63 min. In kind it is ADME, Microsome. The method, boiled down: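 Mixed-gender human liver microsomes with test article at 1 µM final. Testosterone (5 µM) run separately as control. Mixture without cofactor equilibrated 3 min at 37 °C in a shaking water bath, then started with cofactor. Aliquots taken at 0, 10, 20, 30 and 60 min. CLint = k/P, where k is the elimination rate constant and P is the incubation protein concentration.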

Chain of Amyloid-beta precursor protein (P05067 whole entry): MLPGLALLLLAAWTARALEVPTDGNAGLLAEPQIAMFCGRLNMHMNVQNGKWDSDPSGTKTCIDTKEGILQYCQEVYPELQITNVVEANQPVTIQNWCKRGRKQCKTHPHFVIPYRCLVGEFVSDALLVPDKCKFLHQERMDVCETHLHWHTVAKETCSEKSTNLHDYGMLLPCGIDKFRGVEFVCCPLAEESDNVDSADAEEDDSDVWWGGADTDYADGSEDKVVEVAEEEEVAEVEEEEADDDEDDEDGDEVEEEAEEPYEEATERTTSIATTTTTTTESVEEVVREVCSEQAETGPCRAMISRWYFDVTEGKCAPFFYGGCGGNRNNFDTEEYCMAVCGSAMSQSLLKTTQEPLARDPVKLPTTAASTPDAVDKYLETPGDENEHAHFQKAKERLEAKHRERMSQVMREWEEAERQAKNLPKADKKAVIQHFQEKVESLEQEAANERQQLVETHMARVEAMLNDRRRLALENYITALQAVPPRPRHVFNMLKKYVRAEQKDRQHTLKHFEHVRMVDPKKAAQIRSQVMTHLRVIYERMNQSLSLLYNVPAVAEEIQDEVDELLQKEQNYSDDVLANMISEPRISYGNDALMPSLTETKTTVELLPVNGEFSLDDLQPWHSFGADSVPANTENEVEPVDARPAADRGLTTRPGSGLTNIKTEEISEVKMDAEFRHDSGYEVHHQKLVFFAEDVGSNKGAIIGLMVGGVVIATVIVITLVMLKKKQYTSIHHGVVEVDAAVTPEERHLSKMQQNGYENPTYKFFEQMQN
T2 sequence (O15379 whole entry, looked up): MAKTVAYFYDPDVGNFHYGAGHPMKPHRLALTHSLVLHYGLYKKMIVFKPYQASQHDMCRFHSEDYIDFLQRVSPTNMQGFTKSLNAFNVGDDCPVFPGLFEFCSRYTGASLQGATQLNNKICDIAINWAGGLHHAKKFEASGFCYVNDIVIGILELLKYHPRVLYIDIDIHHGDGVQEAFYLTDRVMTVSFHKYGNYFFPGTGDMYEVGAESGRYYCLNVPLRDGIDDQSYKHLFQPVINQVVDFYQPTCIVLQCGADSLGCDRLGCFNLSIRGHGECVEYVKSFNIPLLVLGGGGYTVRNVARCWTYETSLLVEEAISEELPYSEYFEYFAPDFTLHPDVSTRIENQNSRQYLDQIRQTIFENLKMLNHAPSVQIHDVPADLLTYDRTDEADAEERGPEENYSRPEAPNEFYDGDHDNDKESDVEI
T2 sequence (Q13547 whole entry, looked up): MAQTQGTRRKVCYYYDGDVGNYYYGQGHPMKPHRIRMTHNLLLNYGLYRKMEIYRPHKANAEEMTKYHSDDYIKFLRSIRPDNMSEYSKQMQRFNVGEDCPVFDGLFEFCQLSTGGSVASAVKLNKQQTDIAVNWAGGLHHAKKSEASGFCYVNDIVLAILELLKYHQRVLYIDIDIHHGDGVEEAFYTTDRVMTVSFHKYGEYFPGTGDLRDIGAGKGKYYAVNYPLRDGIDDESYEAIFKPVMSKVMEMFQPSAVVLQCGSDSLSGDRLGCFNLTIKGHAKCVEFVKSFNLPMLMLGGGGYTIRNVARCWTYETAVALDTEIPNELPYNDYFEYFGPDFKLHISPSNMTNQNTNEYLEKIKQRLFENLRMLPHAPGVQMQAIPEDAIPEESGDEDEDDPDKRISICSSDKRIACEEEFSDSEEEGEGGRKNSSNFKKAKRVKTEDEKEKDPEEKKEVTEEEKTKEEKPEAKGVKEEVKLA
T2 sequence (Q92769 whole entry, looked up): as the sequence (Q92769 whole entry) above
T2 sequence (Q9BY41 whole entry, looked up): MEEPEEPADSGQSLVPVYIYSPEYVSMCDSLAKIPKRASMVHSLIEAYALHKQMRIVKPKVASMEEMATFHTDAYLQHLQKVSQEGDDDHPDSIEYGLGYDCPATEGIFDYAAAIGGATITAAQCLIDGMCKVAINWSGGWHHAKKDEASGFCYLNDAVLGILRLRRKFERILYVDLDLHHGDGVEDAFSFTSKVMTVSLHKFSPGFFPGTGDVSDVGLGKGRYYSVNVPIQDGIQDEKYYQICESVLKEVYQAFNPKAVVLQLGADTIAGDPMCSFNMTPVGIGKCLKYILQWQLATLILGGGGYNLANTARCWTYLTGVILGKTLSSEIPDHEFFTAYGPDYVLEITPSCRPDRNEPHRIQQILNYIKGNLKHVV

As for `O=C(NO)c1ccc(Nc2c3ccccc3nc3ccc(Br)cc23)cc1`, the Activity result in the data set with Hippocampal neurone [1] and with Hippocampal neurone [6] was “Dose-dependent effect” in each case. For the same compound, the efflux ratio (in general, a quotient of directional permeabilities that is used to spot active efflux) at 2 h, 5 µM with MDR1 came to 7.42. Also, the EC50 (as a rule, the concentration at which the effect is half-maximal) stood at 8000 nM in data set [2] and 580 nM in [3]. In data set [3], the inhibition result was “Dose-dependent effect”. The IC50 – broadly, the concentration at which inhibition is half-maximal – in data set [4] was 160 nM; in data set [5], 1100 nM; at Histone deacetylase 2, 480 nM; at Histone deacetylase 5 it was 7190 nM. For the same compound, the half-life (as a rule, the time needed for the level to fall by half in the phase considered) at 1 µM in [7] was 37.9 min.

`O=C(NO)c1ccc(Nc2c3ccccc3nc3ccccc23)cc1`: the Activity result in the data set with Hippocampal neurone [1] was “Dose-dependent effect”. For the same compound, the EC50 in [2] stood at 8000 nM; in [3], 7960 nM. Moreover, the inhibition result in data set [3] is “Dose-dependent effect”. In addition, the IC50 in [4] is 550 nM; in data set [5], 3000 nM; on Histone deacetylase 2 it was 1570 nM; on Histone deacetylase 5, 850 nM. Also, the half-life at 1 µM in data set [7] came to 33.9 min.
